# ChEMBL document CHEMBL3098033, “Design, synthesis and biological evaluation of imine resveratrol derivatives as multi-targeted agents against Alzheimer's disease” (Eur J Med Chem, 2014)
# Activity calls are given as the source filed them. The calls are words filed in the database; no cut-off is given here.
# Assays:
# SH-SY5Y [1] = test: Neuroprotective activity in human SH-SY5Y cells assessed as inhibition H2O2-induced reduction of cell viability at 1.25 to 10 uM after 24 hrs by phase-contrast micrograph analysis; assay type: functional, cell-based; details: in the assay text read “MTT assay” for “phase-contrast micrograph analysis”
# Method in brief: (§1)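 SH-SY5Y cells seeded at 1×10^4 cells/well. After 24 h, medium replaced with compound (1.25, 2.5, 5, 10 μM) for 24 h at 37 °C. Cells then exposed to 100 μM H2O2 for 24 h and assessed by MTT, with phase-contrast images (200×). Viability given relative to cells without H2O2, three independent experiments.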
# [2] = molecular target: Amyloid-beta precursor protein (Homo sapiens) (UniProt P05067); test: Inhibition of Cu2+-induced amyloid beta (1 to 42) (unknown origin) aggregation at 50 uM after 24 hrs by thioflavin-T based fluorometric assay
# Method in brief: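 Aβ(1–42) at 25 μM final in HEPES pH 6.6 with NaCl, with or without 25 μM Cu2+, plus 50 μM compound, incubated at 37 °C for 24 h. Sample diluted into 50 mM glycine-NaOH pH 8.0 containing 5 μM ThT, read at ex/em 446/490 nm. Mean ± SD of three independent experiments.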
# [3] = molecular target: Amyloid-beta precursor protein (Homo sapiens) (UniProt P05067); test: Inhibition of amyloid beta (1 to 42) (unknown origin) self-induced aggregation at 20 uM after 46 to 48 hrs by thioflavin-T based fluorometric assay
# Method in brief: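 HFIP-pretreated Aβ(1–42) redissolved at 25 μM in 50 mM phosphate buffer, pH 7.4. Compound at 20 μM final, with 10% final solvent, run in independent triplicates with a solvent control. Incubated in the dark at room temperature for 46–48 h without agitation. 5 μM ThT in glycine-NaOH pH 8.0 added, ex/em 446/490 nm. Inhibition = 100 − (IFi/IFo × 100).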
# [4] = tested on: Radical scavenging activity; test: Antioxidant activity assessed as DPPH free radical scavenging activity after 30 mins by spectrophotometric analysis; assay type: functional
# Method in brief: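 Methanolic DPPH at 400 μM combined with serially diluted sample (1:9 by volume), 30 min at 37 °C in the dark, absorbance at 517 nm. Scavenging % = [1 − (A − C)/B] × 100, with a sample-only blank and MeOH as negative control. IC50 values are mean ± SD of three determinations.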
# [5] = Cytotoxicity against human SH-SY5Y cells assessed as reduction of cell viability at 1 to 50 uM after 24 hrs by MTT assay; assay type: cell-based
# Method in brief: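 SH-SY5Y cells grown in EMEM/Ham's F-12 (1:1) with 10% FBS, penicillin and streptomycin, 37 °C, 5% CO2. Seeded at 1×10^4 cells/well, switched to serum-free medium, exposed to compound for 24 h. MTT 4 h at 37 °C, formazan dissolved in DMSO, A570 with 630 nm reference. Mean ± SD of three independent experiments.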
# SH-SY5Y [6] = test: Neuroprotective activity in human SH-SY5Y cells assessed as inhibition H2O2-induced reduction of cell viability at 10 uM after 24 hrs by phase-contrast micrograph analysis; assay type: functional, cell-based; method in brief: as §1
# [7] = molecular target: Amyloid-beta precursor protein (Homo sapiens) (UniProt P05067); test: Inhibition of Cu2+-induced amyloid beta (1 to 42) (unknown origin) aggregation assessed as reduction of H2O2 production at 800 nM after 30 mins by HRP/Amplex red assay
# Method in brief: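 Mixture of CuCl2 400 nM, Aβ, compound 800 nM (1% DMSO) and sodium ascorbate 10 μM in phosphate buffer, 30 min at room temperature. Amplex Red/HRP working solution then added and incubated a further 30 min at room temperature. Fluorescence read at ex/em 530/590 nm, at least three measurements.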
# [8] = Metal chelating activity of the compound assessed as Fe2+-compound complex formation at 25 uM by UV-vis spectrometry; assay type: physicochemical
# [9] = Ratio of resveratrol IC50 to compound IC50 for DPPH free radical scavenging activity
# [10] = Metal chelating activity of the compound assessed as Cu2+-compound complex formation at 25 uM by UV-vis spectrometry; assay type: physicochemical
# Method in brief: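 Difference UV–vis spectra obtained by subtracting metal-alone and compound-alone spectra from the spectra of the mixture. Stoichiometry assessed with ligand fixed at 25 μmol/L and Cu2+ titrated from 2 to 50 μmol/L.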
# Chain of Amyloid-beta precursor protein (Homo sapiens) (P05067 whole entry): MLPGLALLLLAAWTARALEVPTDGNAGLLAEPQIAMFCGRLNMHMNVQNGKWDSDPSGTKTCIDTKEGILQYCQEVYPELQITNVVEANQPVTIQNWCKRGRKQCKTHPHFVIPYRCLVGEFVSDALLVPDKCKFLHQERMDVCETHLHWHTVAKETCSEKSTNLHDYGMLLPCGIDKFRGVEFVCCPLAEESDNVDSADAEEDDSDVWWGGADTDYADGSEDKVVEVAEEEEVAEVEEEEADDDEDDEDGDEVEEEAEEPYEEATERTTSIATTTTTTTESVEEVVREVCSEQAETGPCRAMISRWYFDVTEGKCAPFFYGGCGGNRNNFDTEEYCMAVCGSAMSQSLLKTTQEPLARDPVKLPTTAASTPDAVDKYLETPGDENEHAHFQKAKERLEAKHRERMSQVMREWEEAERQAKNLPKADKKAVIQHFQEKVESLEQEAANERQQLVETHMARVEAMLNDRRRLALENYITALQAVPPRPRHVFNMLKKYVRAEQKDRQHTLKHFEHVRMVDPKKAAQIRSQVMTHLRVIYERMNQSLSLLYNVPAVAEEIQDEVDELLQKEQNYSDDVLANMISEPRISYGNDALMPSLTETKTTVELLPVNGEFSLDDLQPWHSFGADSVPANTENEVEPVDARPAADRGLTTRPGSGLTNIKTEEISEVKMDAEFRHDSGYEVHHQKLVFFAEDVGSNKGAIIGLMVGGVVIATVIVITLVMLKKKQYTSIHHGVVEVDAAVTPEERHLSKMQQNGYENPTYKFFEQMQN
inhibition [3],IC50 [4],SMILES,other results
67.6%,36.8 µM,Oc1ccccc1/N=C/c1cccc(F)c1,Activity (SH-SY5Y [1]): Active; inhibition [2]: 70.2%; Activity [5]: Non-toxic
71.2%,399 µM,Oc1ccc(/N=C/c2ccccc2O)cc1,
69.4%,43.9 µM,Oc1ccccc1/N=C/c1ccccc1F,
64.3%,66.6 µM,Oc1cccc(/C=N/c2ccccc2O)c1,
64.2%,109 µM,Oc1ccc(/C=C/c2cc(O)cc(O)c2)cc1 [RESVERATROL],Activity (SH-SY5Y [6]): Active
33.8%,> 2000 µM,Oc1ccc(Cl)cc1/C=N/c1ccccc1,
,,O=C(O)CN(CCN(CC(=O)O)CC(=O)O)CC(=O)O,inhibition [7]: > 90%
66.1%,> 2000 µM,Oc1cccc(/N=C/c2ccccc2O)c1,
51.7%,39.9 µM,Oc1ccccc1/N=C/c1ccccc1,
63.1%,37.8 µM,Oc1ccc(/C=N/c2ccccc2O)c(O)c1,
67.2%,51.8 µM,Oc1ccccc1/C=N/c1ccccc1O,
31.3%,> 2000 µM,Oc1ccccc1/C=N/c1cccc(F)c1,
55.8%,45.1 µM,CN(C)c1ccc(/C=N/c2ccccc2O)cc1,
24.9%,> 2000 µM,Oc1ccccc1/C=N/c1ccc(F)cc1,
29%,794 µM,COc1ccc(O)c(/C=N/c2ccccc2)c1,
39.4%,28.5 µM,COc1ccc(/C=N/c2ccccc2O)cc1OC,
70.9%,26.5 µM,Oc1ccc(/C=N/c2ccccc2O)cc1,Activity (SH-SY5Y [1]): Active; inhibition [2]: 83.7%; Activity [5]: Non-toxic
64.6%,14.1 µM,Oc1ccc(/C=N/c2ccccc2O)cc1O,Activity (SH-SY5Y [1]): Active; inhibition [2]: 68.1%; Activity [8]: Active; Ratio IC50 [9]: 7.7; Activity [10]: Active; inhibition [7]: 80%; Activity [5]: Non-toxic
,,Oc1c(I)cc(Cl)c2cccnc12,inhibition [2]: 66.7%; inhibition [7]: 75%
67.8%,41.3 µM,Oc1ccccc1/N=C/c1ccc(F)cc1,
44.9%,> 2000 µM,Oc1ccccc1/C=N/c1ccccc1 [2-((PHENYLIMINO)METHYL)PHENOL],
27.8%,> 2000 µM,Oc1ccccc1/C=N/c1ccccc1F,
35.7%,32.7 µM,COc1ccc(/C=N/c2ccccc2O)cc1,
